Measured values taken from ChEMBL document CHEMBL1145090, “In vitro analysis of stable, receptor-selective neurotensin[8-13] analogues” (J Med Chem, 2003).
Numbered stars: 1 amine (or outer) side, 2 acyl side, 3 side chain; on linkers, the order of the positions; unused ones are H or OH. Square brackets hold non-standard residues; d marks the D form. Peptide text beside a SMILES is read from it. X7 = CCNC(=N)NCCC[C@H](N)C(=O)/N=C(/N)NCCC[C@H](N[*:1])C(=O)[*:2]; X9 = NC1=NCCN1CCC[C@H](N[*:1])C(=O)[*:2]; Tle = CC(C)(C)[C@H](N)C(=O)O; hLys = NCCCCC[C@H](N)C(=O)O

Experiments:
[1] = biological target: Neurotensin receptor type 2 (Homo sapiens, UniProt O95665); test: Evaluated for binding affinity by inhibiting binding of [125I]Tyr(3)-NT to human Neurotensin receptor 2
Neurotensin receptor type 2, sequence (O95665 whole entry): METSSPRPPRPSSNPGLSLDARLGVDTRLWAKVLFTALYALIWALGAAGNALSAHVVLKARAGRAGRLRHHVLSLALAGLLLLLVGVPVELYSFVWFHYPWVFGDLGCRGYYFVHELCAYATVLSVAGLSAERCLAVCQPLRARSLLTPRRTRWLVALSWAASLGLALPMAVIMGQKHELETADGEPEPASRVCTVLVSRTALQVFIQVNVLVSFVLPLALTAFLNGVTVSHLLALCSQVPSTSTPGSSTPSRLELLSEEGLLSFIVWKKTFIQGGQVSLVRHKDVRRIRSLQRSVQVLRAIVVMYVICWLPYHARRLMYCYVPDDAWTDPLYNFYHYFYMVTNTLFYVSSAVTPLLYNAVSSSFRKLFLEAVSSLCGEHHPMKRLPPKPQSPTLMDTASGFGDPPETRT

[2] = biological target: Neurotensin receptor type 1 (Homo sapiens, UniProt P30989); test: Evaluated for binding affinity by inhibiting binding of [125I]-Tyr(3)-NT to human Neurotensin receptor 1
Neurotensin receptor type 1, sequence (P30989 whole entry): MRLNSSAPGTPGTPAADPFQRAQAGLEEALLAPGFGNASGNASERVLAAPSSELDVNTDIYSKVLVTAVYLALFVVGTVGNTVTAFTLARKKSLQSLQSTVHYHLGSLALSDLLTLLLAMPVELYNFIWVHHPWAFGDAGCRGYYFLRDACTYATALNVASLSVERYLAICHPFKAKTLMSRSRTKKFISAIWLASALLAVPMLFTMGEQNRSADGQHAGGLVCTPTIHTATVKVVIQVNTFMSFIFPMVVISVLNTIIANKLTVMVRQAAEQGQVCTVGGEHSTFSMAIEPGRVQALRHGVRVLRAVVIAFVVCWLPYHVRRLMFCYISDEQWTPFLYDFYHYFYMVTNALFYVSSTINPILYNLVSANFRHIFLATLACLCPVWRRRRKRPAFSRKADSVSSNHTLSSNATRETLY

[3] = biological target: T1, Sortilin (Homo sapiens, UniProt Q99523); test: Evaluated for binding affinity by inhibiting binding of [125I]Tyr(3)-NT to human Neurotensin receptor 3
T1 sequence (Q99523 whole entry): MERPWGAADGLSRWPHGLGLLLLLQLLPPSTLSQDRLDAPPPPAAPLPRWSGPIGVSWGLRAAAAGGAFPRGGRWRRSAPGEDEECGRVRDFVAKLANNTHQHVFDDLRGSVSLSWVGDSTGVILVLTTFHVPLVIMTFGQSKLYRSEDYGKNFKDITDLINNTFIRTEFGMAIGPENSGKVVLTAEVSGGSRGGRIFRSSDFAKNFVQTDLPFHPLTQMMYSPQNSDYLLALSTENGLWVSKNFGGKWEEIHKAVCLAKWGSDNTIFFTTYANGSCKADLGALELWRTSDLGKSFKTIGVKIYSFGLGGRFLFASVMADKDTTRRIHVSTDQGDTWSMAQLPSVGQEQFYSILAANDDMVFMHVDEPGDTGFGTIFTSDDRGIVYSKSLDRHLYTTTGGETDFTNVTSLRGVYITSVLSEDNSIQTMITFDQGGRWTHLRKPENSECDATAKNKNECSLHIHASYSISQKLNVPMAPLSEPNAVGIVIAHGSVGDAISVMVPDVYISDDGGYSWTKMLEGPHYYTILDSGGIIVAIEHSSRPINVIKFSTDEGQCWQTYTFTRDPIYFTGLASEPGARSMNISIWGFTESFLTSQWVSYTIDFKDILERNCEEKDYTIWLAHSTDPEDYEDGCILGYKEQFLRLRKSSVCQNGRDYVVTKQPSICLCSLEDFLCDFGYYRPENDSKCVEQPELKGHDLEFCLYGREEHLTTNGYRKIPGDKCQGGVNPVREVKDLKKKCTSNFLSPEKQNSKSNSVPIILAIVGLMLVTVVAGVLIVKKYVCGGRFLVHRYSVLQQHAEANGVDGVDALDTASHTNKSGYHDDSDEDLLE
Outline: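 Whole cells (2 × 10^5) transiently expressing human NTR-3, ~60 h post-transfection. Equilibrated 10 min in Earle's Tris-HEPES pH 7.5 with 0.1% glucose and 0.1% BSA, then incubated 30 min at 37 °C with 0.4 nM 125I-Tyr(3)-NT, 0.8 mM 1,10-phenanthroline and increasing peptide. Washed, lysed in 0.1 N NaOH, gamma-counted. Nonspecific binding with 1 µM NT. IC50 taken.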

[4] = Plasma half life in rat serum; type: ADME, organism-based

CC[C@H](C)[C@H](NC(=O)[C@H](Cc1ccc(O)cc1)NC(=O)[C@@H]1CCCN1C(=O)[C@@H](N)CCC/N=C(/N)NC(=O)[C@@H](N)CCCN=C(N)N)C(=O)N[C@@H](CC(C)C)C(=O)O
IC50 [1]: 0.9 nM
IC50 [2]: 0.4 nM
IC50 [3]: 1740 nM
half-life [4]: 2.9 h

CC[C@H](C)[C@H](NC(=O)[C@H](Cc1ccc(O)cc1)NC(=O)[C@@H]1CCCN1C(=O)[C@@H](N)CCC/N=C(/N)NC(=O)[C@@H](N)CCCCN(C)C)C(=O)N[C@@H](CC(C)C)C(=O)O
IC50 [1]: 2.8 nM
IC50 [2]: 0.4 nM
IC50 [3]: 1620 nM
half-life [4]: 2.12 h

CC[C@H](C)[C@H](NC(=O)[C@H](Cc1ccc(O)cc1)NC(=O)[C@@H]1CCCN1C(=O)[C@@H](N)CCCNC(=N)NC(=O)[C@@H](N)CCCCC[N+](C)(C)C)C(=O)N[C@@H](CC(C)C)C(=O)O
IC50 [1]: 3.1 nM
IC50 [2]: 0.51 nM
IC50 [3]: 550 nM
half-life [4]: 1.72 h

CC[C@H](C)[C@H](NC(=O)[C@H](Cc1ccc(O)cc1)NC(=O)[C@@H]1CCCN1C(=O)[C@@H](N)CCCN=C(N)NC(=O)[C@@H](N)CCCNC)C(=O)N[C@@H](CC(C)C)C(=O)O
IC50 [1]: 3.5 nM
IC50 [3]: 640 nM

CC[C@H](C)[C@H](NC(=O)[C@H](Cc1ccc(O)cc1)NC(=O)[C@@H]1CCCN1C(=O)[C@@H](N)CCC/N=C(/N)NC(=O)[C@@H](N)CCCN(C)C)C(=O)N[C@@H](CC(C)C)C(=O)O
IC50 [1]: 5.1 nM
IC50 [3]: 480 nM

CC[C@H](C)[C@H](NC(=O)[C@H](Cc1ccc(O)cc1)NC(=O)[C@@H]1CCCN1C(=O)[C@@H](N)CCC/N=C(/N)NC(=O)[C@@H](N)CCCCCNC)C(=O)N[C@@H](CC(C)C)C(=O)O
IC50 [1]: 6.9 nM
IC50 [2]: 0.52 nM
IC50 [3]: 400 nM
half-life [4]: 3.52 h

CC[C@H](C)[C@H](NC(=O)[C@H](Cc1ccc(O)cc1)NC(=O)[C@@H]1CCCN1C(=O)[C@@H](N)CCC/N=C(/N)NC(=O)[C@@H](N)CCCCCN(C)C)C(=O)N[C@@H](CC(C)C)C(=O)O
IC50 [1]: 3.5 nM
IC50 [2]: 0.28 nM
IC50 [3]: 700 nM
half-life [4]: 2.1 h

CCNC(=N)NCCC[C@H](N)C(=O)N[C@@H](CCCNC(=N)N)C(=O)N1CCC[C@H]1C(=O)N[C@@H](Cc1ccc(O)cc1)C(=O)N[C@H](C(=O)N[C@@H](CC(C)C)C(=O)O)[C@@H](C)CC
half-life [4]: 0.525 h

CC[C@H](C)[C@H](NC(=O)[C@H](Cc1ccc(O)cc1)NC(=O)[C@@H]1CCCN1C(=O)[C@@H](N)CCC/N=C(/N)NC(=O)[C@@H](N)CCCCNC)C(=O)N[C@@H](CC(C)C)C(=O)O
IC50 [1]: 1.8 nM
IC50 [2]: 0.34 nM
IC50 [3]: 1150 nM
half-life [4]: 2.13 h

CC[C@H](C)[C@H](NC(=O)[C@H](Cc1ccc(O)cc1)NC(=O)[C@@H]1CCCN1C(=O)[C@@H](N)CCC/N=C(/N)NC(=O)[C@@H](N)CCCCCN)C(=O)N[C@@H](CC(C)C)C(=O)O
IC50 [1]: 0.7 nM
IC50 [2]: 0.38 nM
IC50 [3]: 1200 nM
half-life [4]: 2.55 h

CC[C@H](C)[C@H](NC(=O)[C@H](Cc1ccc(O)cc1)NC(=O)[C@@H]1CCCN1C(=O)[C@@H](N)CCC/N=C(/N)NC(=O)[C@@H](N)CCCN1CCN=C1N)C(=O)N[C@@H](CC(C)C)C(=O)O
IC50 [1]: 0.23 nM
IC50 [3]: 590 nM

CC[C@H](C)[C@H](NC(=O)[C@H](Cc1ccc(O)cc1)NC(=O)[C@@H]1CCCN1C(=O)[C@@H](N)CCCN=C(N)NC(=O)[C@@H](N)CCCN)C(=O)N[C@@H](CC(C)C)C(=O)O
IC50 [1]: 3 nM
IC50 [2]: 0.59 nM
IC50 [3]: 1400 nM
half-life [4]: 2.23 h

CC[C@H](C)[C@H](NC(=O)[C@H](Cc1ccc(O)cc1)NC(=O)[C@@H]1CCCN1C(=O)[C@H](CCCNC(=N)N)NC(=O)[C@@H](N)CCCNC(=N)N)C(=O)N[C@@H](CC(C)C)C(=O)O
half-life [4]: 0.0983 h

CC[C@H](C)[C@H](NC(=O)[C@H](Cc1ccc(O)cc1)NC(=O)[C@@H]1CCCN1C(=O)[C@@H](N)CCCN=C(N)NC(=O)[C@@H](N)CCCCN)C(=O)N[C@@H](CC(C)C)C(=O)O
IC50 [1]: 2.1 nM
IC50 [2]: 0.3 nM
IC50 [3]: 512 nM
half-life [4]: 2.27 h

CC[C@H](C)[C@H](NC(=O)[C@H](Cc1ccc(O)cc1)NC(=O)[C@@H]1CCCN1C(=O)[C@H](CCCNC(=N)N)NC(=O)[C@@H](N)CCCN=C(N)NC)C(=O)N[C@@H](CC(C)C)C(=O)O
half-life [4]: 0.237 h

CC[C@H](C)[C@H](NC(=O)[C@H](Cc1ccc(O)cc1)NC(=O)[C@@H]1CCCN1C(=O)[C@@H](N)CCCN=C(N)NC(=O)[C@@H](N)CCCN=C(N)NC)C(=O)N[C@@H](CC(C)C)C(=O)O
IC50 [1]: 0.67 nM
IC50 [3]: 720 nM

CC(C)C[C@H](NC(=O)[C@@H](NC(=O)[C@H](Cc1c[nH]c2ccccc12)NC(=O)[C@@H]1CCCN1C(=O)[C@@H](N)CCCN=C(N)NC(=O)[C@@H](N)CCCCCN)C(C)(C)C)C(=O)O (H-R(hLys)PW[Tle]L-OH)
IC50 [1]: 500 nM
IC50 [2]: 133 nM
IC50 [3]: 53700 nM
half-life [4]: > 24 h

CC(C)C[C@H](NC(=O)[C@@H](NC(=O)[C@H](Cc1ccc(O)cc1)NC(=O)[C@@H]1CCCN1C(=O)[C@@H](N)CCCN=C(N)NC(=O)[C@@H](N)CCCCCN)C(C)(C)C)C(=O)O (H-R(hLys)PY[Tle]L-OH)
IC50 [1]: 11.1 nM
IC50 [3]: 4000 nM

CCNC(=N)NCCC[C@H](N)C(=O)/N=C(/N)NCCC[C@H](N)C(=O)N1CCC[C@H]1C(=O)N[C@@H](Cc1ccc(O)cc1)C(=O)N[C@H](C(=O)N[C@@H](CC(C)C)C(=O)O)[C@@H](C)CC (H-[X7]PYIL-OH)
IC50 [1]: 0.3 nM
IC50 [3]: 480 nM

CC[C@H](C)[C@H](NC(=O)[C@H](Cc1ccc(O)cc1)NC(=O)[C@@H]1CCCN1C(=O)[C@H](CCCNC(=N)N)NC(=O)[C@@H](N)CCCN1CCN=C1N)C(=O)N[C@@H](CC(C)C)C(=O)O (H-[X9]RPYIL-OH)
half-life [4]: 0.275 h

CC(C)C[C@H](NC(=O)[C@@H](NC(=O)[C@H](Cc1ccc(O)cc1)NC(=O)[C@@H]1CCCN1C(=O)[C@H](CCCNC(=N)N)NC(=O)[C@@H](N)CCCCCN)C(C)(C)C)C(=O)O (H-[hLys]RPY[Tle]L-OH)
IC50 [2]: 5.71 nM
half-life [4]: > 24 h
